From PubChem
MrgX1 allo act = positive allosteric modulators of MrgX1, primary screen, HEK293 cells, Fluo-4 calcium flux | Mas-related G-protein coupled receptor member X1 (Homo sapiens), Q96LB2 | FDSS; stronger effect = higher value | B-score at 10 µM | actives 0.63% (n = 310,000) | AID 588675, 2011;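 active = plate-corrected calcium response at least 3 library SD above typical, normal starting fluorescence, not activating the receptor alone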;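 also: compound read alongside a low EC10 to EC30 dose of BAM8-22 agonist; peak minus trough fluorescence over baseline measured at the second addition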
Target sequence (Q96LB2 whole entry, looked up): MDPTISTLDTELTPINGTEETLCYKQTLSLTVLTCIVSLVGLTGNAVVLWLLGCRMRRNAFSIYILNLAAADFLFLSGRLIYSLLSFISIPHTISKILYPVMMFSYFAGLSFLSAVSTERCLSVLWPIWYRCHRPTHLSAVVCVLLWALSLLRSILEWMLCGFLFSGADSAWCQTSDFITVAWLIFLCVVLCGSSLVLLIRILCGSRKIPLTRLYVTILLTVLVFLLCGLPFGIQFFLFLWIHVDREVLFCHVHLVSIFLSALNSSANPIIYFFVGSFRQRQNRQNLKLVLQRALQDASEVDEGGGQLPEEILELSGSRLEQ
RGS4 act = RGS4 potentiators or activators, primary screen, cell-based, HEK293 M3R inducible RGS4, calcium flux | B-score at 10 µM | carbachol calcium flux Fluo4; stronger effect = lower value | AID 463111, 2010 | actives 0.92% (n = 310,000);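 active = B-score of the integrated calcium signal more than 4 SD below the library mean, with starting fluorescence not abnormally high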;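 also: negative B-score means reduced calcium response which marks RGS4 activation or potentiation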
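System – HEK293 FlpIn-TREx cells, stable M3R, doxycycline-inducible RGS4 · Reagent – ECmax carbachol challenge · Times – compound preincubation 20 min at room temperature before agonist · Technique – Fluo4 fluorescence kinetic imaging of calcium · Measure – B score of integrated Fluo4 ratio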
RGS4 inh = RGS4 inhibitors, primary screen, cell-based, HEK293 M3R inducible RGS4, calcium flux. Regulator of G-protein signaling 4 (Homo sapiens), P49798. Fluo-4 calcium flux; stronger effect = higher value; triggered by carbachol at its EC20. B-score at 10 µM. actives 0.45% (n = 310,000). AID 463165, 2010;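 active = B-score, a plate-corrected calcium signal, over three deviations above library mean, with baseline fluorescence within five deviations of library mean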;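 also: RGS4 expression induced by doxycycline in cells with stable M3 receptor; B-score is computed from the integrated fluorescence ratio over baseline after carbachol; higher B-score means a larger calcium signal and so more RGS4 inhibition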
Target sequence (P49798 whole entry, looked up): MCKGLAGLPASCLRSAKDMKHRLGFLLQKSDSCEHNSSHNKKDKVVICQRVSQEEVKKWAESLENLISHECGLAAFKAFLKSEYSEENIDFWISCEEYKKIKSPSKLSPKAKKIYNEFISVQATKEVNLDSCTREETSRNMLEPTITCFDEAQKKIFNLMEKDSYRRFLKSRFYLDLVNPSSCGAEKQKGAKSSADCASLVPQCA
MrgX1 ag = agonists of human MrgX1 receptor, primary screen, HEK293 cells, Fluo-4 calcium flux. actives 0.44% (n = 310,000). AID 588627, 2011. Fluo-4 calcium fluorescence, agonist mode; stronger effect = higher value. B-score at 10 µM. Mas-related G-protein coupled receptor member X1 (Homo sapiens), Q96LB2;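 active = calcium response B-score plate-corrected fluorescence ratio at least 3 library SD, with starting fluorescence B-score inside 5 SD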
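Test system: Stable human MrgX1 HEK293 cell line | Schedule: Overnight plating before 1 h dye loading | Read-out basis: Baseline-normalised fluorescence change ratio, B-scored | Detection: Kinetic calcium dye fluorescence, Fluo-4 NW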
MrgX1 antagonist = antagonists of human MrgX1 receptor, primary screen, HEK293 cells, Fluo-4 calcium flux; actives 1.3% (n = 310,000); B-score at 10 µM; AID 588676, 2011; Mas-related G-protein coupled receptor member X1 (Homo sapiens), Q96LB2; BAM8-22 antagonism; stronger effect = lower value;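 active = calcium-response B-score plate-corrected more than 3 library SD below zero, starting fluorescence within 5 deviations, no agonist response on first addition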;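 also: peak minus trough fluorescence over baseline after final BAM8-22 challenge near maximal dose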
RGS4 act valid = reduced carbachol calcium response, RGS4-induced M3R cells, confirmation, RGS4 activator project, cell-based, HEK293 M3R/RGS4 inducible, calcium flux, duplicate; inhibition, % at 10 µM; actives 89% (n = 1,100); shares compounds with RGS4 act; carbachol calcium flux Fluo4;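 active = inhibition above 3 SD of the buffer control wells, cut at about 41% in these data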;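 also: signal is the integrated peak-minus-minimum Fluo4 fluorescence over baseline ratio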
RGS4 act ctr = counter-screen for RGS4 activators: effect in non-induced cells | shares compounds with RGS4 act | HEK293 M3R non-induced RGS4, Fluo4 calcium flux; after carbachol challenge at its EC90 | inhibition, % at 10 µM | actives 82% (n = 1,100) | AID 602283;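 active = inhibition exceeding 3 SD of buffer-only control wells, cut at about 26% in these data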;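 also: percent drop in integrated peak-minus-baseline over baseline Fluo4 ratio after carbachol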
The depositor's hits bear a star; i = inactive; / = not tested or not shown. An excerpt weighted towards active compounds, which were near 3.5% of everything screened.

SMILES | MrgX1 allo act | RGS4 act | RGS4 inh | MrgX1 ag | MrgX1 antagonist | RGS4 act valid | RGS4 act ctr
CCOC(=O)/C(C#N)=C/c1cn(CCC(=O)O)nc1-c1ccc(F)cc1 | i | i | i | i | i | / | /
O=C(c1cc(-c2ccc(Br)cc2)n[nH]1)N1CCN(C(=O)c2ccccc2Br)CC1 | i | i | i | i | i | / | /
COC(=O)c1cnn(-c2ccccc2)c1N | i | i | i | i | i | / | /
CCN1CCN(c2ncnc3scc(-c4ccc(C)c(C)c4)c23)CC1 | i | -9.16* | i | i | i | 92.0* | 86.8*
CC(/C=N/N1C(=O)CSC1=S)=C\c1ccccc1 | i | i | i | i | i | / | /
O=C1CCCN1S(=O)(=O)c1ccccc1 | i | -7.89* | i | i | i | 50.0* | 0.0
COc1ccc(N2CCN(c3ncnc4scc(-c5ccc(C)cc5)c34)CC2)cc1 | i | -7.86* | i | i | i | 0.0 | 0.0
O=C(Cc1ccc([N+](=O)[O-])cc1)OCc1c(F)cccc1Cl | i | i | i | i | i | / | /
O=C(NCCc1ccc(F)cc1)c1cccc(NC(=O)c2ccccc2)c1 | i | -7.66* | i | i | i | 55.5* | 0.0
O=S(=O)(Nc1ccc(N2CCCCC2)cc1)c1cccs1 | i | i | i | i | i | / | /
CCOC(=O)c1ccc(NC(=O)N2CCc3ccccc3C2)cc1 | i | -8.86* | i | i | i | 83.5* | 44.3*
CC(Oc1ccccc1)C(=O)NC1CCN(Cc2ccccc2)CC1 (configuration not stated) | i | -8.26* | i | i | i | 80.0* | 53.3*
CC(=O)c1ccc(-n2ccc(=O)cc2)cc1 | i | i | i | i | i | / | /
CC(Cc1cccs1)NC(=S)Nc1ccc(Cl)cc1 (configuration not stated) | i | -8.03* | i | i | i | 48.5* | 83.8*
COc1ccc(CNCCC(c2ccc(OC(C)C)cc2)C(C)C)cc1OC (configuration not stated) | i | i | i | i | i | / | /
Cc1nn(-c2ccc(Cl)cc2)c(=O)c2ccccc12 | i | i | i | i | i | / | /
Cc1sc(/C=C2\C(=O)ON=C2c2ccccc2)cc1Br | i | i | i | i | i | / | /
CCOc1ccc2nc(NC(=O)C34CC5CC(CC(NC(C)=O)(C5)C3)C4)sc2c1 | i | i | i | i | i | / | /
CCCCN(CCCC)S(=O)(=O)c1ccc(NC(=O)c2ccc([N+](=O)[O-])cc2Cl)cc1 | i | -10.9* | i | i | i | 86.5* | 59.8*
c1ccc(N2CCN(c3cnccn3)CC2)nc1 | i | -8.41* | i | i | i | 0.0 | 0.0
CN(CC(=O)Nc1cccc(F)c1)C(=O)c1ccc(N2CCOCC2)c([N+](=O)[O-])c1 | i | i | i | i | i | / | /
CC(C)NC(=O)COC(=O)Cn1[nH]c(=O)c2ccccc2c1=O | i | i | i | i | i | / | /
COc1ccccc1N1CCN(C(=O)c2ccc3c(Cl)c4c(nc3c2)CCCC4)CC1 | i | -9.74* | i | i | i | 86.5* | 78.8*
CCOC(=O)C1=C(C)N2C(=C(C#N)[C@@H]1c1ccc(C(=O)OC)cc1)SC[C@@]2(O)C(C)(C)C | i | -9.09* | i | i | i | 59.0* | 0.0
COCCNC(=S)Nc1ccc2nc(N3CCOCC3)cc(C)c2c1 | i | -11.4* | i | i | i | 0.0 | 0.0
SMILES | MrgX1 allo act | RGS4 act | RGS4 inh | MrgX1 ag | MrgX1 antagonist | RGS4 act valid | RGS4 act ctr
CC[N+]1(C)CCC(=C2c3ccccc3CC(=O)c3sccc32)CC1 (configuration not stated) | i | -10.8* | i | i | -6.66* | 95.0* | 84.3*
CCOc1ccc(NC(=O)C2C3CCC4C(CCC32)C4(Cl)Cl)cc1 (configuration not stated) | i | i | i | i | i | / | /
CCOC(=O)N1CCN(c2ccnc3cc(Cl)ccc23)CC1 | i | -13* | i | i | i | 92.0* | 94.8*
O=C1CSC(c2cccc([N+](=O)[O-])c2)N1c1ccc(O)cc1 (configuration not stated) | i | i | i | i | i | / | /
CCC(C(=O)NCCc1ccc(S(N)(=O)=O)cc1)c1ccccc1 (configuration not stated) | i | i | i | i | i | / | /
OC(CN1CCCCC1)CN(c1ccccc1)c1ccccc1 (configuration not stated) | i | -9.81* | i | i | i | 89.5* | 58.3*
CCn1cc(CN2CCC(n3nccc3NC(=O)c3ccc(OC)cc3)CC2)cn1 | i | -7.72* | i | i | i | 66.0* | 83.8*
OCCC1CN(Cc2ccc(-c3ccco3)cc2)CCN1Cc1ccsc1 (configuration not stated) | i | -7.74* | i | i | i | 73.5* | 83.8*
Cc1ccc(C(=O)NC(C)C2CC3CCC2C3)c(C)c1 (configuration not stated) | i | i | i | i | i | / | /
O=C(CCC1CCCN(Cc2cccc3c2OCO3)C1)NCc1ccc(F)c(F)c1 (configuration not stated) | i | -9.43* | i | i | i | 50.5* | 32.8*
CC(C)(C)OC(=O)NC1CC2CCCC(C1)N2Cc1ccccc1 (configuration not stated) | / | -9.7* | i | / | / | 91.5* | 88.8*
Cc1ccccc1N1CCN(C2CCCN(C(=O)c3cn4cccc(C)c4n3)C2)CC1 (configuration not stated) | / | -9.66* | i | / | / | 50.5* | 0.0
COc1cccc(CN2CCNC(=O)C2CC(=O)NCC2CCOCC2)c1 (configuration not stated) | i | i | i | i | i | / | /
COc1ccccc1CCNC(=O)C(=O)NCC1CCCN1S(=O)(=O)c1ccccc1 (configuration not stated) | i | -10.9* | i | i | -4.52* | 79.5* | 83.8*
COC(=O)c1ccccc1NC(=O)c1ccc(COc2cc(C)cc(C)c2)o1 | i | -8.11* | i | i | i | 46.0* | 0.0
